Data: ChEMBL document CHEMBL1134964, “Heterocyclic benzazole derivatives with antimycobacterial in vitro activity” (2002)
In brackets after ≈: the same amount, converted by molar mass.

How the values were obtained:
Type in all cases: functional
Mycobacterium kansasii [1] = test: In vitro inhibition of Mycobacterium Kansasi (My 6 509/96) growth after 7 days culture.; details: 168 h
[2] = tested on: Mycobacterium tuberculosis; test: In vitro inhibition of Mycobacterium Tuberculosis (My 331/88) growth after 14 days culture.; details: 336 h
Summary of the method: (§1)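 Micromethod broth MIC. Compounds tested at 500, 250, 125, 32, 16, 8, 4 and 2, plus one intermediate level between 125 and 32. Plates incubated at 37 C and read at 7, 14 and 21 days. MIC is the lowest concentration at which growth of the mycobacteria was inhibited. MIC could not be set where solubility in the test medium was limited.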

[3] = tested on: Mycobacterium tuberculosis; test: In vitro inhibition of Mycobacterium Tuberculosis (My 331/88) growth after 21 days culture.; details: 504 h; summary of the method: as §1
Mycobacterium kansasii [4] = test: In vitro inhibition of Mycobacterium Kansasi (My 235/80) growth after 21 days culture.; details: 504 h
Mycobacterium kansasii [5] = test: In vitro inhibition of Mycobacterium Kansasi (My 6 509/96) growth after 14 days culture.; details: 336 h
Mycobacterium kansasii [6] = test: In vitro inhibition of Mycobacterium Kansasi (My 235/80) growth after 14 days culture.; details: 336 h
Mycobacterium avium [7] = test: In vitro inhibition of Mycobacterium Avium growth after 14 days culture.; details: 336 h; summary of the method: as §1
Mycobacterium avium [8] = test: In vitro inhibition of Mycobacterium Avium (My 330/88) growth after 21 days culture.; details: 504 h; summary of the method: as §1
Mycobacterium kansasii [9] = test: In vitro inhibition of Mycobacterium Kansasi (My 235/80) growth after 7 days culture.; details: 168 h
Mycobacterium kansasii [10] = test: In vitro inhibition of Mycobacterium Kansasi (My 6 509/96) growth after 21 days culture.; details: 504 h
Mycobacterium kansasii [11] = test: In vitro minimum inhibitory concentration the compound for anti-mycobacterial activity was determined against Mycobacterium kansasii (My 6 509/96) by micromethod after 14 days of incubation; details: 336 h
Mycobacterium avium [12] = test: In vitro minimum inhibitory concentration the compound for anti-mycobacterial activity was determined against Mycobacterium avium (My 330/88) by micromethod after 21 days of incubation; details: 504 h; summary of the method: as §1
Mycobacterium kansasii [13] = test: In vitro minimum inhibitory concentration the compound for anti-mycobacterial activity was determined against Mycobacterium kansasii (My 6 509/96) by micromethod after 21 days of incubation; details: 504 h
Mycobacterium kansasii [14] = test: In vitro minimum inhibitory concentration the compound for anti-mycobacterial activity was determined against Mycobacterium kansasii (My 6 509/96) by micromethod after 7 days of incubation; details: 168 h
Mycobacterium kansasii [15] = test: In vitro minimum inhibitory concentration the compound for anti-mycobacterial activity was determined against Mycobacterium kansasii (My 235/80) by micromethod after 14 days of incubation; details: 336 h
Mycobacterium avium [16] = test: In vitro minimum inhibitory concentration the compound for anti-mycobacterial activity was determined against Mycobacterium avium (My 330/88) by micromethod after 14 days of incubation; details: 336 h; summary of the method: as §1
Mycobacterium kansasii [17] = test: In vitro minimum inhibitory concentration the compound for anti-mycobacterial activity was determined against Mycobacterium kansasii (My 235/80) by micromethod after 21 days of incubation; details: 504 h
HeLa = test: The compound was tested for cytotoxicity against HeLa cells.; details: Homo sapiens
[18] = Ratio of cytotoxicity to minimum inhibitory concentration of Mycobacterium tuberculosis My 331/88 was evaluated

Sc1nc2ccccc2o1
MIC (Mycobacterium kansasii [1]): 250 µM (≈ 37.8 µg/mL) | MIC [2]: 500 µM (≈ 75.6 µg/mL) | MIC [3]: 500 µM (≈ 75.6 µg/mL) | MIC (Mycobacterium kansasii [4]): 1000 µM (≈ 151 µg/mL) | MIC (Mycobacterium kansasii [5]): 500 µM (≈ 75.6 µg/mL) | MIC (Mycobacterium kansasii [6]): 1000 µM (≈ 151 µg/mL) | MIC (Mycobacterium avium [7]): 250 µM (≈ 37.8 µg/mL) | MIC (Mycobacterium avium [8]): 500 µM (≈ 75.6 µg/mL) | MIC (Mycobacterium kansasii [9]): 500 µM (≈ 75.6 µg/mL) | MIC (Mycobacterium kansasii [10]): 1000 µM (≈ 151 µg/mL)

O=[N+]([O-])c1cccc(CSc2nc3ccccc3o2)c1
MIC (Mycobacterium kansasii [1]): 32 µM (≈ 9.16 µg/mL) | MIC [2]: > 62 µM | MIC [3]: 125 µM (≈ 35.8 µg/mL) | MIC (Mycobacterium kansasii [4]): > 32 µM | MIC (Mycobacterium kansasii [5]): 32 µM (≈ 9.16 µg/mL) | MIC (Mycobacterium kansasii [6]): > 32 µM | MIC (Mycobacterium avium [7]): > 32 µM | MIC (Mycobacterium avium [8]): > 62 µM | MIC (Mycobacterium kansasii [9]): 32 µM (≈ 9.16 µg/mL) | MIC (Mycobacterium kansasii [10]): > 32 µM

O=[N+]([O-])c1cccc(CSc2nc3ccccc3s2)c1
MIC (Mycobacterium kansasii [1]): 32 µM (≈ 9.68 µg/mL) | MIC [2]: > 62 µM | MIC [3]: > 125 µM | MIC (Mycobacterium kansasii [4]): > 125 µM | MIC (Mycobacterium kansasii [5]): 62 µM (≈ 18.7 µg/mL) | MIC (Mycobacterium kansasii [6]): > 125 µM | MIC (Mycobacterium avium [7]): 62 µM (≈ 18.7 µg/mL) | MIC (Mycobacterium avium [8]): 62 µM (≈ 18.7 µg/mL) | MIC (Mycobacterium kansasii [9]): 62 µM (≈ 18.7 µg/mL) | MIC (Mycobacterium kansasii [10]): > 62 µM

c1ccc(CSc2nc3ccccc3s2)cc1
MIC [2]: 250 µM (≈ 64.3 µg/mL) | MIC [3]: 500 µM (≈ 129 µg/mL) | MIC (Mycobacterium kansasii [11]): 125 µM (≈ 32.2 µg/mL) | MIC (Mycobacterium avium [12]): 62 µM (≈ 16 µg/mL) | MIC (Mycobacterium kansasii [13]): 250 µM (≈ 64.3 µg/mL) | MIC (Mycobacterium kansasii [14]): 62 µM (≈ 16 µg/mL) | MIC (Mycobacterium kansasii [15]): 500 µM (≈ 129 µg/mL) | MIC (Mycobacterium avium [16]): 32 µM (≈ 8.24 µg/mL) | MIC (Mycobacterium kansasii [17]): > 500 µM | MIC (Mycobacterium kansasii [9]): 62 µM (≈ 16 µg/mL)

O=[N+]([O-])c1cc(CSc2nc3ccccc3s2)cc([N+](=O)[O-])c1
MIC [2]: 2 µM (≈ 0.695 µg/mL) | MIC [3]: 2 µM (≈ 0.695 µg/mL) | CC50 (HeLa): > 144 µM | Safety index [18]: >72 | MIC (Mycobacterium kansasii [4]): > 62 µM | MIC (Mycobacterium kansasii [5]): 32 µM (≈ 11.1 µg/mL) | MIC (Mycobacterium kansasii [6]): 16 µM (≈ 5.56 µg/mL) | MIC (Mycobacterium avium [7]): 62 µM (≈ 21.5 µg/mL) | MIC (Mycobacterium avium [8]): 62 µM (≈ 21.5 µg/mL) | MIC (Mycobacterium kansasii [9]): 16 µM (≈ 5.56 µg/mL) | MIC (Mycobacterium kansasii [10]): > 62 µM

N#Cc1cccc(CSc2nc3ccccc3o2)c1
MIC (Mycobacterium kansasii [1]): 32 µM (≈ 8.52 µg/mL) | MIC [2]: 125 µM (≈ 33.3 µg/mL) | MIC [3]: 125 µM (≈ 33.3 µg/mL) | MIC (Mycobacterium kansasii [4]): 125 µM (≈ 33.3 µg/mL) | MIC (Mycobacterium kansasii [5]): 62 µM (≈ 16.5 µg/mL) | MIC (Mycobacterium kansasii [6]): 62 µM (≈ 16.5 µg/mL) | MIC (Mycobacterium avium [7]): 62 µM (≈ 16.5 µg/mL) | MIC (Mycobacterium avium [8]): 62 µM (≈ 16.5 µg/mL) | MIC (Mycobacterium kansasii [9]): 32 µM (≈ 8.52 µg/mL) | MIC (Mycobacterium kansasii [10]): 62 µM (≈ 16.5 µg/mL)

N#Cc1cccc(CSc2nc3ccccc3s2)c1
MIC (Mycobacterium kansasii [1]): 32 µM (≈ 9.04 µg/mL) | MIC [2]: 62 µM (≈ 17.5 µg/mL) | MIC [3]: 250 µM (≈ 70.6 µg/mL) | MIC (Mycobacterium kansasii [4]): 500 µM (≈ 141 µg/mL) | MIC (Mycobacterium kansasii [5]): 62 µM (≈ 17.5 µg/mL) | MIC (Mycobacterium kansasii [6]): 250 µM (≈ 70.6 µg/mL) | MIC (Mycobacterium avium [7]): 32 µM (≈ 9.04 µg/mL) | MIC (Mycobacterium avium [8]): 62 µM (≈ 17.5 µg/mL) | MIC (Mycobacterium kansasii [9]): 125 µM (≈ 35.3 µg/mL) | MIC (Mycobacterium kansasii [10]): 125 µM (≈ 35.3 µg/mL)

O=[N+]([O-])c1ccccc1CSc1nc2ccccc2s1
MIC [2]: 125 µM (≈ 37.8 µg/mL) | MIC [3]: 500 µM (≈ 151 µg/mL) | MIC (Mycobacterium kansasii [5]): 32 µM (≈ 9.68 µg/mL) | MIC (Mycobacterium kansasii [14]): 32 µM (≈ 9.68 µg/mL) | MIC (Mycobacterium kansasii [6]): 125 µM (≈ 37.8 µg/mL) | MIC (Mycobacterium avium [7]): 125 µM (≈ 37.8 µg/mL) | MIC (Mycobacterium kansasii [17]): 500 µM (≈ 151 µg/mL) | MIC (Mycobacterium avium [8]): > 250 µM | MIC (Mycobacterium kansasii [9]): 62 µM (≈ 18.7 µg/mL) | MIC (Mycobacterium kansasii [10]): 125 µM (≈ 37.8 µg/mL)

O=[N+]([O-])c1ccc(CSc2nc3ccccc3o2)cc1
MIC (Mycobacterium kansasii [1]): 32 µM (≈ 9.16 µg/mL) | MIC [2]: > 62 µM | MIC [3]: > 125 µM | MIC (Mycobacterium kansasii [4]): > 62 µM | MIC (Mycobacterium kansasii [5]): 32 µM (≈ 9.16 µg/mL) | MIC (Mycobacterium kansasii [6]): 32 µM (≈ 9.16 µg/mL) | MIC (Mycobacterium avium [7]): > 32 µM | MIC (Mycobacterium avium [8]): > 62 µM | MIC (Mycobacterium kansasii [9]): 32 µM (≈ 9.16 µg/mL) | MIC (Mycobacterium kansasii [10]): > 32 µM

O=[N+]([O-])c1cc(CSc2nc3ccccc3o2)cc([N+](=O)[O-])c1
MIC (Mycobacterium kansasii [1]): 4 µM (≈ 1.33 µg/mL) | MIC [2]: 8 µM (≈ 2.65 µg/mL) | MIC [3]: 8 µM (≈ 2.65 µg/mL) | CC50 (HeLa): > 151 µM | Safety index [18]: >18.9 | MIC (Mycobacterium kansasii [4]): 4 µM (≈ 1.33 µg/mL) | MIC (Mycobacterium kansasii [5]): 8 µM (≈ 2.65 µg/mL) | MIC (Mycobacterium kansasii [6]): 4 µM (≈ 1.33 µg/mL) | MIC (Mycobacterium avium [7]): > 16 µM | MIC (Mycobacterium avium [8]): > 32 µM | MIC (Mycobacterium kansasii [9]): 2 µM (≈ 0.663 µg/mL) | MIC (Mycobacterium kansasii [10]): 8 µM (≈ 2.65 µg/mL)

Sc1nc2ccccc2s1 [2-MERCAPTOBENZOTHIAZOLE]
MIC [2]: 62 µM (≈ 10.4 µg/mL) | MIC [3]: 62 µM (≈ 10.4 µg/mL) | MIC (Mycobacterium kansasii [11]): > 62 µM | MIC (Mycobacterium avium [12]): > 62 µM | MIC (Mycobacterium kansasii [13]): > 62 µM | MIC (Mycobacterium kansasii [14]): 62 µM (≈ 10.4 µg/mL) | MIC (Mycobacterium kansasii [15]): 125 µM (≈ 20.9 µg/mL) | MIC (Mycobacterium avium [16]): > 62 µM | MIC (Mycobacterium kansasii [17]): > 125 µM | MIC (Mycobacterium kansasii [9]): 62 µM (≈ 10.4 µg/mL)

NNC(=O)c1ccncc1 [ISONIAZID]
MIC (Mycobacterium kansasii [1]): 2 µM (≈ 0.274 µg/mL) | MIC [2]: 0.5 µM (≈ 0.0686 µg/mL) | MIC [3]: 1 µM (≈ 0.137 µg/mL) | MIC (Mycobacterium kansasii [4]): > 250 µM | MIC (Mycobacterium kansasii [5]): 2 µM (≈ 0.274 µg/mL) | MIC (Mycobacterium kansasii [6]): > 250 µM | MIC (Mycobacterium avium [7]): > 250 µM | MIC (Mycobacterium avium [8]): > 250 µM | MIC (Mycobacterium kansasii [9]): > 250 µM | MIC (Mycobacterium kansasii [10]): 4 µM (≈ 0.549 µg/mL)
